Test results as given in ChEMBL document CHEMBL1275272, “Synthesis, characterization and antimicrobial activity of some disubstituted 1,3,4-oxadiazoles carrying 2-(aryloxymethyl)phenyl moiety” (2010).
Converted amounts (≈) assume the structure as drawn.

Columns and labels:
Assay type in all cases: functional
Escherichia coli = experiment: Antibacterial activity against Escherichia coli after 16 to 18 hrs by serial dilution method; details: for MIC: Escherichia coli
Procedure, shortened: (§1)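 The test compound was dissolved in DMF and serially diluted. A standard drop of the prepared microbial culture was added to each dilution, and tubes were incubated at 37 °C for 16–18 h. MIC was taken as the highest dilution that stayed clear with no visible turbidity.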

Talaromyces marneffei = experiment: Antifungal activity against Penicillium marneffei after 16 to 18 hrs by serial dilution method; details: for MIC: Talaromyces marneffei; procedure, shortened: as §1
Staphylococcus aureus = experiment: Antibacterial activity against Staphylococcus aureus after 16 to 18 hrs by serial dilution method; details: for MIC: Staphylococcus aureus; procedure, shortened: as §1
Aspergillus fumigatus = experiment: Antifungal activity against Aspergillus fumigatus after 16 to 18 hrs by serial dilution method; details: for MIC: Aspergillus fumigatus
Aspergillus flavus = experiment: Antifungal activity against Aspergillus flavus after 16 to 18 hrs by serial dilution method; details: for MIC: Aspergillus flavus; procedure, shortened: as §1
Klebsiella pneumoniae = experiment: Antibacterial activity against Klebsiella pneumoniae after 16 to 18 hrs by serial dilution method; details: for MIC: Klebsiella pneumoniae
Pseudomonas aeruginosa = experiment: Antibacterial activity against Pseudomonas aeruginosa after 16 to 18 hrs by serial dilution method; details: for MIC: Pseudomonas aeruginosa; procedure, shortened: as §1
[1] = system: Trichophyton mentagrophytes; experiment: Antifungal activity against Trichophyton mentagrophytes after 16 to 18 hrs by serial dilution method; details: for MIC: Trichophyton mentagrophytes

Cc1ccccc1OCc1ccccc1-c1nn(CNc2cccc(C(F)(F)F)c2)c(=S)o1
inhibition zone (IZ) (Escherichia coli): 16 mm
MIC (Escherichia coli): 6.25 µg/mL (≈ 13.3 µM)
inhibition zone (IZ) (Talaromyces marneffei): 16 mm
MIC (Talaromyces marneffei): 6.25 µg/mL (≈ 13.3 µM)
inhibition zone (IZ) (Staphylococcus aureus): 16 mm
MIC (Staphylococcus aureus): 6.25 µg/mL (≈ 13.3 µM)
inhibition zone (IZ) (Aspergillus fumigatus): 16 mm
MIC (Aspergillus fumigatus): 6.25 µg/mL (≈ 13.3 µM)
inhibition zone (IZ) (Aspergillus flavus): 16 mm
MIC (Aspergillus flavus): 6.25 µg/mL (≈ 13.3 µM)
inhibition zone (IZ) (Klebsiella pneumoniae): 16 mm
MIC (Klebsiella pneumoniae): 6.25 µg/mL (≈ 13.3 µM)
inhibition zone (IZ) (Pseudomonas aeruginosa): 16 mm
MIC (Pseudomonas aeruginosa): 6.25 µg/mL (≈ 13.3 µM)
inhibition zone (IZ) [1]: 16 mm
MIC [1]: 6.25 µg/mL (≈ 13.3 µM)

Cc1ccc(OCc2ccccc2-c2nnc(SCc3ccc(Cl)cc3)o2)cc1
inhibition zone (IZ) (Escherichia coli): 11 mm
MIC (Escherichia coli): 12.5 µg/mL (≈ 29.6 µM)
inhibition zone (IZ) (Talaromyces marneffei): 11 mm
MIC (Talaromyces marneffei): 12.5 µg/mL (≈ 29.6 µM)
inhibition zone (IZ) (Staphylococcus aureus): 11 mm
MIC (Staphylococcus aureus): 12.5 µg/mL (≈ 29.6 µM)
inhibition zone (IZ) (Aspergillus fumigatus): 11 mm
MIC (Aspergillus fumigatus): 12.5 µg/mL (≈ 29.6 µM)
inhibition zone (IZ) (Aspergillus flavus): 11 mm
MIC (Aspergillus flavus): 12.5 µg/mL (≈ 29.6 µM)
inhibition zone (IZ) (Klebsiella pneumoniae): 11 mm
MIC (Klebsiella pneumoniae): 12.5 µg/mL (≈ 29.6 µM)
inhibition zone (IZ) (Pseudomonas aeruginosa): 11 mm
MIC (Pseudomonas aeruginosa): 12.5 µg/mL (≈ 29.6 µM)
inhibition zone (IZ) [1]: 11 mm
MIC [1]: 12.5 µg/mL (≈ 29.6 µM)

Cc1cccc(CSc2nnc(-c3ccccc3COc3cccc(C)c3)o2)c1
inhibition zone (IZ) (Escherichia coli): 11 mm
MIC (Escherichia coli): 12.5 µg/mL (≈ 31.1 µM)
inhibition zone (IZ) (Talaromyces marneffei): 11 mm
MIC (Talaromyces marneffei): 12.5 µg/mL (≈ 31.1 µM)
inhibition zone (IZ) (Staphylococcus aureus): 11 mm
MIC (Staphylococcus aureus): 12.5 µg/mL (≈ 31.1 µM)
inhibition zone (IZ) (Aspergillus fumigatus): 16 mm
MIC (Aspergillus fumigatus): 6.25 µg/mL (≈ 15.5 µM)
inhibition zone (IZ) (Aspergillus flavus): 11 mm
MIC (Aspergillus flavus): 12.5 µg/mL (≈ 31.1 µM)
inhibition zone (IZ) (Klebsiella pneumoniae): 11 mm
MIC (Klebsiella pneumoniae): 12.5 µg/mL (≈ 31.1 µM)
inhibition zone (IZ) (Pseudomonas aeruginosa): 11 mm
MIC (Pseudomonas aeruginosa): 12.5 µg/mL (≈ 31.1 µM)
inhibition zone (IZ) [1]: 11 mm
MIC [1]: 12.5 µg/mL (≈ 31.1 µM)

Cc1ccccc1OCc1ccccc1-c1nnc(-c2cccc3ncccc23)o1
inhibition zone (IZ) (Escherichia coli): <10 mm
MIC (Escherichia coli): 25 µg/mL (≈ 63.5 µM)
inhibition zone (IZ) (Talaromyces marneffei): <10 mm
MIC (Talaromyces marneffei): 25 µg/mL (≈ 63.5 µM)
inhibition zone (IZ) (Staphylococcus aureus): <10 mm
MIC (Staphylococcus aureus): 25 µg/mL (≈ 63.5 µM)
inhibition zone (IZ) (Aspergillus fumigatus): <10 mm
MIC (Aspergillus fumigatus): 25 µg/mL (≈ 63.5 µM)
inhibition zone (IZ) (Aspergillus flavus): <10 mm
MIC (Aspergillus flavus): 25 µg/mL (≈ 63.5 µM)
inhibition zone (IZ) (Klebsiella pneumoniae): <10 mm
MIC (Klebsiella pneumoniae): 25 µg/mL (≈ 63.5 µM)
inhibition zone (IZ) (Pseudomonas aeruginosa): <10 mm
MIC (Pseudomonas aeruginosa): 25 µg/mL (≈ 63.5 µM)
inhibition zone (IZ) [1]: <10 mm
MIC [1]: 25 µg/mL (≈ 63.5 µM)

Cc1cccc(OCc2ccccc2-c2nnc(-c3ccccc3)o2)c1
inhibition zone (IZ) (Escherichia coli): <10 mm
MIC (Escherichia coli): 25 µg/mL (≈ 73 µM)
inhibition zone (IZ) (Talaromyces marneffei): <10 mm
MIC (Talaromyces marneffei): 25 µg/mL (≈ 73 µM)
inhibition zone (IZ) (Staphylococcus aureus): <10 mm
MIC (Staphylococcus aureus): 25 µg/mL (≈ 73 µM)
inhibition zone (IZ) (Aspergillus fumigatus): <10 mm
MIC (Aspergillus fumigatus): 25 µg/mL (≈ 73 µM)
inhibition zone (IZ) (Aspergillus flavus): <10 mm
MIC (Aspergillus flavus): 25 µg/mL (≈ 73 µM)
inhibition zone (IZ) (Klebsiella pneumoniae): <10 mm
MIC (Klebsiella pneumoniae): 25 µg/mL (≈ 73 µM)
inhibition zone (IZ) (Pseudomonas aeruginosa): <10 mm
MIC (Pseudomonas aeruginosa): 25 µg/mL (≈ 73 µM)
inhibition zone (IZ) [1]: <10 mm
MIC [1]: 25 µg/mL (≈ 73 µM)

COc1cc(-c2nnc(-c3ccccc3COc3cccc(C)c3)o2)cc(OC)c1OC
inhibition zone (IZ) (Escherichia coli): 16 mm
MIC (Escherichia coli): 6.25 µg/mL (≈ 14.5 µM)
inhibition zone (IZ) (Talaromyces marneffei): 16 mm
MIC (Talaromyces marneffei): 6.25 µg/mL (≈ 14.5 µM)
inhibition zone (IZ) (Staphylococcus aureus): 16 mm
MIC (Staphylococcus aureus): 6.25 µg/mL (≈ 14.5 µM)
inhibition zone (IZ) (Aspergillus fumigatus): 16 mm
MIC (Aspergillus fumigatus): 6.25 µg/mL (≈ 14.5 µM)
inhibition zone (IZ) (Aspergillus flavus): 11 mm
MIC (Aspergillus flavus): 12.5 µg/mL (≈ 28.9 µM)
inhibition zone (IZ) (Klebsiella pneumoniae): 16 mm
MIC (Klebsiella pneumoniae): 6.25 µg/mL (≈ 14.5 µM)
inhibition zone (IZ) (Pseudomonas aeruginosa): 16 mm
MIC (Pseudomonas aeruginosa): 6.25 µg/mL (≈ 14.5 µM)
inhibition zone (IZ) [1]: 11 mm
MIC [1]: 12.5 µg/mL (≈ 28.9 µM)

Cc1cc(C2CCCCC2)n(O)c(=O)c1.NCCO [CICLOPIROX OLAMINE]
inhibition zone (IZ) (Talaromyces marneffei): 20 mm
MIC (Talaromyces marneffei): 6.25 µg/mL
inhibition zone (IZ) (Aspergillus fumigatus): 25 mm
MIC (Aspergillus fumigatus): 6.25 µg/mL
inhibition zone (IZ) (Aspergillus flavus): 25 mm
MIC (Aspergillus flavus): 3.12 µg/mL
inhibition zone (IZ) [1]: 27 mm
MIC [1]: 3.12 µg/mL

Cc1cccc(OCc2ccccc2-c2nnc(-c3cccnc3Cl)o2)c1
inhibition zone (IZ) (Escherichia coli): 11 mm
MIC (Escherichia coli): 12.5 µg/mL (≈ 33.1 µM)
inhibition zone (IZ) (Staphylococcus aureus): 11 mm
MIC (Staphylococcus aureus): 12.5 µg/mL (≈ 33.1 µM)
inhibition zone (IZ) (Klebsiella pneumoniae): 11 mm
MIC (Klebsiella pneumoniae): 12.5 µg/mL (≈ 33.1 µM)
inhibition zone (IZ) (Pseudomonas aeruginosa): 11 mm
MIC (Pseudomonas aeruginosa): 12.5 µg/mL (≈ 33.1 µM)

Clc1ccc(OCc2ccccc2-c2nnc(-c3cccnc3Cl)o2)cc1
inhibition zone (IZ) (Escherichia coli): 11 mm
MIC (Escherichia coli): 12.5 µg/mL (≈ 31.4 µM)
inhibition zone (IZ) (Staphylococcus aureus): 11 mm
MIC (Staphylococcus aureus): 12.5 µg/mL (≈ 31.4 µM)
inhibition zone (IZ) (Klebsiella pneumoniae): 11 mm
MIC (Klebsiella pneumoniae): 12.5 µg/mL (≈ 31.4 µM)
inhibition zone (IZ) (Pseudomonas aeruginosa): 11 mm
MIC (Pseudomonas aeruginosa): 12.5 µg/mL (≈ 31.4 µM)

Cc1ccc(OCc2ccccc2-c2nnc(-c3cccnc3Cl)o2)cc1
inhibition zone (IZ) (Escherichia coli): 11 mm
MIC (Escherichia coli): 12.5 µg/mL (≈ 33.1 µM)
inhibition zone (IZ) (Staphylococcus aureus): 11 mm
MIC (Staphylococcus aureus): 12.5 µg/mL (≈ 33.1 µM)
inhibition zone (IZ) (Klebsiella pneumoniae): 11 mm
MIC (Klebsiella pneumoniae): 12.5 µg/mL (≈ 33.1 µM)
inhibition zone (IZ) (Pseudomonas aeruginosa): 11 mm
MIC (Pseudomonas aeruginosa): 12.5 µg/mL (≈ 33.1 µM)

Cc1ccccc1OCc1ccccc1-c1nnc(-c2cccnc2Cl)o1
inhibition zone (IZ) (Escherichia coli): 11 mm
MIC (Escherichia coli): 12.5 µg/mL (≈ 33.1 µM)
inhibition zone (IZ) (Staphylococcus aureus): 11 mm
MIC (Staphylococcus aureus): 12.5 µg/mL (≈ 33.1 µM)
inhibition zone (IZ) (Klebsiella pneumoniae): 11 mm
MIC (Klebsiella pneumoniae): 12.5 µg/mL (≈ 33.1 µM)
inhibition zone (IZ) (Pseudomonas aeruginosa): 11 mm
MIC (Pseudomonas aeruginosa): 12.5 µg/mL (≈ 33.1 µM)

O=C(O)c1cn(C2CC2)c2cc(N3CCNCC3)c(F)cc2c1=O [CIPROFLOXACIN]
inhibition zone (IZ) (Staphylococcus aureus): 30 mm
inhibition zone (IZ) (Klebsiella pneumoniae): 22 mm
MIC (Klebsiella pneumoniae): 1.56 µg/mL (≈ 4.71 µM)
inhibition zone (IZ) (Pseudomonas aeruginosa): 25 mm
